Legend:
Cavia porcellus [1] = species on record: Cavia porcellus; experiment: Inhibition of LTC4-induced contractions from guinea pig peripheral lung strips; format: functional
In short: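 Guinea pig peripheral lung strips were contracted with 0.2 nM LTC4, and inhibition was measured. IC50 was determined graphically; values are means ± SEM of N separate experiments.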

Cavia porcellus [2] = species on record: Cavia porcellus; experiment: Oral activity expressed as percent inhibition in leukotriene mediated anaphylaxis assay in guinea pig at 30 uM; format: functional
In short: (§1)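 Guinea pigs immunized with ovalbumin were pretreated with pyrilamine, propranolol and indomethacin. Compounds were given orally 1 h before aerosol antigen challenge. Six animals were used per dose. ED50 was determined from at least three doses; single doses are reported as % inhibition in mg/kg.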

[3] = biological target: T1, Cysteinyl leukotriene receptor 1 (Cavia porcellus, UniProt Q2NNR5); experiment: Binding affinity against Cysteinyl leukotriene D4 receptor from guinea pig lung was determined using [3H]-LTD4 (0.2 nM)
T1 sequence (Q2NNR5 whole entry): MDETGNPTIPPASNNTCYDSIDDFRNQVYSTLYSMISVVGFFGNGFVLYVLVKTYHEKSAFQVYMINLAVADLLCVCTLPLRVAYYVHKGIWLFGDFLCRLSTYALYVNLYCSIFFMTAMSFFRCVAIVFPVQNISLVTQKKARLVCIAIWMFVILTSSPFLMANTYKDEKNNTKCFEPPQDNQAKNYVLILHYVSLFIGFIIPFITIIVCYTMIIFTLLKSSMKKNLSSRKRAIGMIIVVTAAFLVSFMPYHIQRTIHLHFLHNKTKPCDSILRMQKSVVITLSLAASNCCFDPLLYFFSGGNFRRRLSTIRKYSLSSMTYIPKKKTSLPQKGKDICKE
In short: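 Guinea pig lung membranes were used in a radioligand competition assay against 0.2 nM [3H]LTD4, with compounds at multiple concentrations. IC50 was determined graphically and converted to Ki. Values are means ± SEM of N separate experiments.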

Cavia porcellus [4] = species on record: Cavia porcellus; experiment: Oral activity expressed as percent inhibition in LTD4-induced wheal assay in guinea pig at 18 uM; format: functional; settings: in the assay text read “18 mg/kg” for “18 uM”
In short: (§2)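 In guinea pigs, compounds were given orally 1 h before intradermal injection of 100 ng LTD4, and wheal inhibition was measured. Five animals were used per dose. ED50 was determined from at least three doses; single doses are reported as % inhibition in mg/kg.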

[5] = biological target: T1, Cysteinyl leukotriene receptor 1; experiment: Binding affinity against Cysteinyl leukotriene D4 receptor from guinea pig lung was determined using [3H]LTD4
In short: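 Guinea pig lung membranes; competition against 0.2 nM [3H]LTD4 with test compounds at multiple concentrations. IC50 was determined graphically and converted to Ki. Values are means ± SEM of N separate experiments.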

Cavia porcellus [6] = species on record: Cavia porcellus; experiment: Oral activity expressed as percent inhibition in LTD4-induced wheal assay in guinea pig at 3 uM; format: functional; in short: as §2
Cavia porcellus [7] = species on record: Cavia porcellus; experiment: Oral activity expressed as percent inhibition in LTD4-induced wheal assay in guinea pig at 13 uM; format: functional
Cavia porcellus [8] = species on record: Cavia porcellus; experiment: Oral activity expressed as percent inhibition in leukotriene mediated anaphylaxis assay in guinea pig at 10 uM; format: functional; in short: as §1
Cavia porcellus [9] = species on record: Cavia porcellus; experiment: Oral activity expressed as effective dose in LTD4-induced wheal assay in guinea pig; format: functional; in short: as §2
Cavia porcellus [10] = species on record: Cavia porcellus; experiment: Oral activity expressed as percent inhibition in LTD4-induced wheal assay in guinea pig at 9 uM; format: functional; in short: as §2
Cavia porcellus [11] = species on record: Cavia porcellus; experiment: Oral activity expressed as effective dose in leukotriene mediated anaphylaxis assay in guinea pig; format: functional; in short: as §1
[12] = biological target: T1, Cysteinyl leukotriene receptor 1; experiment: Binding affinity against Cysteinyl leukotriene D4 receptor from guinea pig trachea using [3H]LTD4; settings: read-out: pA2 (converted)
[13] = biological target: T1, Cysteinyl leukotriene receptor 1; experiment: Inhibitory concentration of compound against binding of Cysteinyl leukotriene D4 receptor from guinea pig lung using [3H]LTD4
Cavia porcellus [14] = species on record: Cavia porcellus; experiment: Inhibits leukotriene mediated anaphylaxis in guinea pig at 60 uM concentration; format: functional; in short: as §1
Cavia porcellus [15] = species on record: Cavia porcellus; experiment: Inhibits leukotriene D4 in guinea pig by wheal essay at 9 uM concentration; format: functional; in short: as §2
[16] = biological target: T2, Cysteinyl leukotriene receptor 1 (Cavia porcellus) (UniProt Q2NNR5); experiment: Binding affinity against Cysteinyl leukotriene D4 receptor from guinea pig lung was determined using [3H]LTD4 (0.2 nM) at compound concentration of 1 uM
T2 sequence (whole entry): T1 sequence (Q2NNR5 whole entry)

| SMILES | IC50 (Cavia porcellus [1]) [µM] | Ki [3] [µM] | Inhibition (Cavia porcellus [2]) [%] | also measured |
| --- | --- | --- | --- | --- |
| c1cc(COc2ccc(-c3nn[nH]n3)cc2)cc(OCc2ccc3ccccc3n2)c1 | 0.014 | 0.0029 | -9 | – |
| c1cc(OCc2cccc(-c3nn[nH]n3)c2)cc(OCc2ccc3ccccc3n2)c1 | – | 0.016 | 83 | Inhibition (Cavia porcellus [4]): 45% |
| COc1cc(-c2nn[nH]n2)ccc1OCc1ccc(OCc2ccc3ccccc3n2)cc1 | – | 0.022 | – | – |
| O=S(=O)(Nc1cccc(OCc2ccc3ccccc3n2)c1)C(F)(F)F [RITOLUKAST] | – | – | – | Ki [5]: 0.035 µM |
| c1cc(OCc2ccc(OCc3nn[nH]n3)cc2)cc(OCc2ccc3ccccc3n2)c1 | 0.008 | 0.0022 | 82 | Inhibition (Cavia porcellus [4]): 59% |
| COc1cc(OCc2ccc(OCc3ccc4ccccc4n3)cc2)cc(-c2nn[nH]n2)c1 | 0.013 | 0.0075 | – | Inhibition (Cavia porcellus [7]): 26% |
| c1ccc2nc(COc3ccc(OCc4ccc(Cc5nnn[nH]5)cc4)cc3)ccc2c1 | 0.012 | 0.0085 | – | Inhibition (Cavia porcellus [10]): 34%; ED50 (Cavia porcellus [11]): 30 mg/kg |
| c1cc(OCc2ccc3ccccc3n2)cc(OCc2ccccc2Cc2nnn[nH]2)c1 | 0.0095 | 0.012 | 75 | Inhibition (Cavia porcellus [4]): 17% |
| c1cc(COc2ccc(OCc3ccc4ccccc4n3)cc2)cc(OCc2nn[nH]n2)c1 | 0.009 | 0.008 | 27 | ED50 (Cavia porcellus [9]): 2.8 mg/kg |
| COc1cc(OCc2cccc(OCc3ccc4ccccc4n3)c2)cc(-c2nnn[nH]2)c1 | – | 0.01 | – | – |
| c1cc(OCc2ccc(Cc3nnn[nH]3)cc2)cc(OCc2ccc3ccccc3n2)c1 | 0.02 | 0.0073 | – | ED50 (Cavia porcellus [11]): 30 mg/kg; ED50 (Cavia porcellus [9]): 6.8 mg/kg |
| c1ccc2nc(COc3ccc(COc4ccc(-c5nn[nH]n5)cc4)cc3)ccc2c1 | 0.044 | 0.031 | 64 | ED50 (Cavia porcellus [9]): 8 mg/kg |
| c1ccc(OCc2nn[nH]n2)c(COc2ccc(OCc3ccc4ccccc4n3)cc2)c1 | 0.0042 | 0.0021 | – | Inhibition (Cavia porcellus [8]): 61%; Inhibition (Cavia porcellus [6]): 45% |
| c1cc(OCc2ccc3ccccc3n2)cc(OCc2ccccc2-c2nnn[nH]2)c1 | 0.019 | 0.02 | – | – |
| CN(C)C(=O)CCSC(SCCC(=O)O)c1cccc(/C=C/c2ccc3ccc(Cl)cc3n2)c1 (centres undefined) [MK-571] | – | – | – | Kb [12]: 0.001 µM |
| c1cc(OCc2ccc3ccccc3n2)cc(OCc2ccccc2OCc2nn[nH]n2)c1 | 0.027 | 0.017 | – | ED50 (Cavia porcellus [11]): 10 mg/kg; Inhibition (Cavia porcellus [4]): 42% |
| CCCc1c(OCC(O)COc2ccc3c(=O)cc(C(=O)O)oc3c2CCC)ccc(C(C)=O)c1O (centres undefined) [FPL-55712] | 0.94 | – | – | – |
| O=C(O)c1ccccc1Nc1cccc(OCc2ccc3ccccc3n2)c1 [SR-2640] | – | – | – | IC50 [13]: 0.023 µM |
| c1ccc(Cc2nn[nH]n2)c(COc2ccc(OCc3ccc4ccccc4n3)cc2)c1 [RG-12525] | 0.0027 | 0.003 | – | Kb [16]: 0.003 µM; ED50 (Cavia porcellus [11]): 2.2 mg/kg; ED50 (Cavia porcellus [9]): 4.9 mg/kg |
| c1cc(COc2ccc(OCc3ccc4ccccc4n3)cc2)cc(-c2nn[nH]n2)c1 | 0.002 | 0.0022 | – | Inhibition (Cavia porcellus [8]): 33%; ED50 (Cavia porcellus [9]): 2 mg/kg |
| c1cc(OCc2ccc(-c3nnn[nH]3)cc2)cc(OCc2ccc3ccccc3n2)c1 | 0.012 | 0.01 | – | ED50 (Cavia porcellus [11]): 10 mg/kg; ED50 (Cavia porcellus [9]): 6.5 mg/kg |
| c1cc(COc2ccc(OCc3ccc4ccccc4n3)cc2)cc(Cc2nnn[nH]2)c1 | 0.034 | 0.008 | – | Inhibition (Cavia porcellus [8]): 64%; ED50 (Cavia porcellus [9]): 3 mg/kg |

Continued, in another order:

| IC50 (Cavia porcellus [1]) [µM] | Ki [3] [µM] | SMILES | Inhibition (Cavia porcellus [2]) [%] | also measured |
| --- | --- | --- | --- | --- |
| 0.02 | 0.0085 | C(=C\c1cccc(-c2nn[nH]n2)c1)/c1cccc(OCc2ccc3ccccc3n2)c1 | – | Inhibition (Cavia porcellus [6]): 15% |
| 0.0063 | 0.007 | COc1cc(COc2cccc(OCc3ccc4ccccc4n3)c2)cc(-c2nn[nH]n2)c1 | – | Inhibition (Cavia porcellus [8]): 17%; ED50 (Cavia porcellus [9]): 38 mg/kg |
| 0.075 | 0.09 | O=C(O)c1ccc(COc2cccc(OCc3ccc4ccccc4n3)c2)cc1 | – | – |
| 0.016 | 0.008 | COC(=O)c1ccc(COc2cccc(OCc3ccc4ccccc4n3)c2)c(OCc2nn[nH]n2)c1 | 9 | – |
| – | 0.0025 | Clc1ccc2ccc(COc3ccc(OCc4ccccc4Cc4nnn[nH]4)cc3)nc2c1 | – | – |
| – | 0.0025 | Clc1ccc2ccc(/C=C/c3ccc(OCc4ccccc4Cc4nnn[nH]4)cc3)nc2c1 | – | – |
| 0.1 | 0.04 | O=C(O)c1cccc(COc2cccc(OCc3ccc4ccccc4n3)c2)c1 | – | Inhibition (Cavia porcellus [14]): 60%; Inhibition (Cavia porcellus [15]): 7% |
| 0.009 | 0.0043 | COc1cc(-c2nn[nH]n2)ccc1COc1cccc(OCc2ccc3ccccc3n2)c1 | 45 | Inhibition (Cavia porcellus [10]): 22% |
| 0.036 | 0.016 | COc1cc(-c2nn[nH]n2)ccc1OCc1cccc(OCc2ccc3ccccc3n2)c1 | 9 | – |
| – | 0.0034 | C(=C\c1ccc2ccccc2n1)/c1ccc(OCc2ccccc2Cc2nnn[nH]2)cc1 | – | Inhibition (Cavia porcellus [8]): 80% |
| 0.024 | 0.013 | c1cc(OCc2cccc(OCc3nn[nH]n3)c2)cc(OCc2ccc3ccccc3n2)c1 | 64 | Inhibition (Cavia porcellus [4]): 37% |
| 0.02 | 0.017 | c1cc(CCc2cccc(-c3nn[nH]n3)c2)cc(OCc2ccc3ccccc3n2)c1 | – | ED50 (Cavia porcellus [11]): 24 mg/kg; Inhibition (Cavia porcellus [4]): 44% |
| 0.012 | 0.01 | c1cc(COc2cccc(OCc3ccc4ccccc4n3)c2)cc(Cc2nnn[nH]2)c1 | – | ED50 (Cavia porcellus [11]): 10 mg/kg; ED50 (Cavia porcellus [9]): 1.8 mg/kg |
| 0.02 | 0.0053 | c1cc(COc2cccc(-c3nn[nH]n3)c2)cc(OCc2ccc3ccccc3n2)c1 | 45 | ED50 (Cavia porcellus [9]): 28 mg/kg |

— ChEMBL document CHEMBL1124744, “Development of a novel series of (2-quinolinylmethoxy)phenyl-containing compounds as high-affinity leukotriene D4 receptor antagonists. 2. Effects of an additional phenyl ring on receptor affinity” (J Med Chem, 1990)
